This note sets out measurements from ChEMBL document CHEMBL2034866, “Design, synthesis and biological evaluation of a novel series of 1,3,4-oxadiazole bearing N-methyl-4-(trifluoromethyl)phenyl pyrazole moiety as cytotoxic agents” (Eur J Med Chem, 2012).

pIC50: −log10 of the molar value. Some results are limits rather than exact numbers.

For experiment [1], the system named is MCF7. The experiment in a line: Cytotoxicity against human MCF7 cells after 24 hrs by MTT assay. The class given is functional, cell-based. The following applies: for pIC50: MCF7, 24 h. A digest of the protocol: (§1)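 Exponentially growing cells were seeded at 10⁴ cells/well and allowed to attach for 24 h. Compounds were dissolved in 0.1% DMSO, diluted in medium and added across 1–100 for 24 h; controls received medium with 0.1% DMSO. MTT (1 mg/mL) was added for 4 h at 37 °C, formazan was solubilised in DMSO and A540 read. Assays were run in triplicate, with % cytotoxicity calculated from control-, blank- and test-well absorbances.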
Background: Formazan colour is commonly taken as a measure of viable cells.

Experiment [2] can be described thus: Cytotoxicity against mouse EAC cells after 24 hrs by MTT assay. The class given is functional, cell-based. As to conditions: Ehrlich. In short, it runs like this:
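Mouse Ehrlich ascites tumour cells were given at least one in vitro passage before use, then plated at 10⁴ cells/well with 24 h attachment. Compounds in 0.1% DMSO/medium were tested at 1–100 for 24 h against vehicle controls. MTT (1 mg/mL) was applied for 4 h at 37 °C, formazan dissolved in DMSO and A540 read. Done in triplicate; % cytotoxicity was taken relative to control and blank absorbances.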

For a further experiment, the system named is A549. The experiment in a line: Cytotoxicity against human A549 cells after 24 hrs by MTT assay. The class given is functional, cell-based. As to conditions: A549, 24 h. In short, it runs like this: as §1
The test system of experiment [3] is MCF7. The experiment in a line: Cytotoxicity against human MCF7 cells after 48 hrs by MTT assay. Type of experiment: functional, cell-based. As to conditions: MCF7, 48 h. A digest of the protocol: (§2)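 Time-course MTT: MCF-7 cells were seeded at 5 × 10³ cells/well and exposed to compounds at 1–50. % cytotoxicity and IC50 were determined at 24, 48 and 72 h using MTT read-out at 540 nm. Each experiment was performed independently three times and reported as mean ± SD.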

Experiment [4] has as its system MCF7. The experiment can be described thus: Cytotoxicity against human MCF7 cells after 72 hrs by MTT assay. Type of experiment: functional, cell-based. As to conditions: MCF7, 72 h. In short, it runs like this: as §2
Experiment [5] concerns MCF7. The experiment in a line: Cytotoxicity against human MCF7 cells at 1 to 50 uM by MTT assay. The class given is functional, cell-based. As to conditions: TDE = time-dependent effect. In short, it runs like this:
as §2

In experiment [6] the test system is MCF7. The experiment can be described thus: Ratio of IC50 for human MCF7 cells after 24 hrs to IC50 for human MCF7 cells after 72 hrs by MTT assay. The class given is functional. A digest of the protocol: (§3)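 MCF-7 cells at 5 × 10³ cells/well were treated with compounds at 1–50, and MTT IC50 values were determined at 24, 48 and 72 h (three independent experiments, mean ± SD). The fold reduction is the 24 h IC50 divided by the 48 h or 72 h IC50.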

The test system of experiment [7] is MCF7. The experiment in a line: Ratio of IC50 for human MCF7 cells after 24 hrs to IC50 for human MCF7 cells after 48 hrs by MTT assay. The class given is functional. A digest of the protocol: as §3

Consider `Cn1nc(-c2nnc(SCc3cccc([N+](=O)[O-])c3)o2)cc1-c1ccc(C(F)(F)F)cc1`, for which the pIC50 (in the experiment with MCF7 [1]; in experiment [2]) was less than 4.00 in each case.
For `COc1cccc2c1C(=O)c1c(O)c3c(c(O)c1C2=O)C[C@@](O)(C(=O)CO)C[C@@H]3O[C@H]1C[C@H](N)[C@H](O)[C@H](C)O1` [DOXORUBICIN], in the experiment on A549, the pIC50 (commonly the IC50 on a negative log10 scale, so that one unit is a factor of ten) was 5.48.
For `Cn1nc(-c2ccc(C(F)(F)F)cc2)cc1-c1nnc(SCCc2ccc(F)cc2)o1`, the pIC50 with A549 is 4.07; in the experiment with MCF7 [1], 4.34; in experiment [2], 4.40.
Take `Cn1nc(-c2nnc(SCc3ccc(Cl)c(Cl)c3)o2)cc1-c1ccc(C(F)(F)F)cc1`: the values for the pIC50 (in the experiment on A549; in the experiment on MCF7 [1]; in experiment [2]) were 4.35, 4.57 and 4.33, respectively.
On to `Cn1nc(-c2ccc(C(F)(F)F)cc2)cc1-c1nnc(S)o1`, for which the pIC50 is less than 4.00 with MCF7 [1] and 4.12 in experiment [2].
Take `Cn1nc(-c2nnc(SCCc3ccc(F)cc3)o2)cc1-c1ccc(C(F)(F)F)cc1`: the pIC50 is 4.68 in the experiment on MCF7 [3]; 4.41 in the experiment on A549; 4.60 in the experiment on MCF7 [1]; 4.74 with MCF7 [4]; 4.53 in experiment [2]. The Activity entry in the experiment with MCF7 [1] was “Dose-dependent effect”; in the experiment with MCF7 [5], “tde”.
For the compound `Cn1nc(-c2nnc(SCc3c(F)cccc3F)o2)cc1-c1ccc(C(F)(F)F)cc1`, the pIC50 was 4.69 with MCF7 [3]; 4.42 in the experiment on A549; 4.58 in the experiment with MCF7 [1]; 4.79 with MCF7 [4]; 4.55 in experiment [2]. For the same compound, the Activity result with MCF7 [1] was “Dose-dependent effect”; with MCF7 [5], “tde”.
Consider `Cn1nc(-c2nnc(SCc3ccc(Cl)cc3F)o2)cc1-c1ccc(C(F)(F)F)cc1`, for which the pIC50 is 4.91 in the experiment on MCF7 [3]; 4.32 with A549; 4.74 with MCF7 [1]; 5.01 with MCF7 [4]; 4.58 in experiment [2]. The results for the Activity result in the experiment on MCF7 [1] and in the experiment with MCF7 [5] were “Dose-dependent effect” and “tde”, respectively.
With `Cn1nc(-c2ccc(C(F)(F)F)cc2)cc1-c1nnc(SCCOc2ccccc2F)o1`, the pIC50 with A549 is 4.17; with MCF7 [1], 4.48; in experiment [2] it was 4.45.
The matching figures for `Cn1nc(-c2ccc(C(F)(F)F)cc2)cc1-c1nnc(SCc2cccc(Cl)c2Cl)o1`: 4.07, 4.22 and 4.25.
As for `Cn1nc(-c2ccc(C(F)(F)F)cc2)cc1-c1nnc(SCc2c(F)cccc2F)o1`, the negative-log IC50 (pIC50) is 4.14 with A549, 4.34 in the experiment with MCF7 [1] and 4.41 in experiment [2].
Take `Cn1nc(-c2ccc(C(F)(F)F)cc2)cc1-c1nnc(SCc2cccc([N+](=O)[O-])c2)o1`: the pIC50 (in the experiment on MCF7 [1]; in experiment [2]) was less than 4.00 in each case.
On to `Cn1nc(-c2nnc(S)o2)cc1-c1ccc(C(F)(F)F)cc1`, for which the pIC50 in the experiment on MCF7 [1] was less than 4.00; in experiment [2], 4.17.
For `Cn1nc(-c2ccc(C(F)(F)F)cc2)cc1-c1nnc(SCc2ccc(C(F)(F)F)cc2)o1`, the results for the pIC50 (in the experiment on A549; in the experiment on MCF7 [1]; in experiment [2]) were 4.40, 4.57 and 4.56, respectively.
The matching figures for `Cn1nc(-c2nnc(SCc3cccc(Cl)c3Cl)o2)cc1-c1ccc(C(F)(F)F)cc1`: 4.27, 4.49 and 4.43.
As to `Cn1nc(-c2nnc(SCc3ccc(C(F)(F)F)cc3)o2)cc1-c1ccc(C(F)(F)F)cc1`, the pIC50 in the experiment on MCF7 [3] was 5.05; with A549, 4.53; in the experiment on MCF7 [1] it was 4.81; with MCF7 [4], 5.28; in experiment [2], 4.69. Also, the “Ratio IC50” value is reported as 2.96 with MCF7 [6] and 1.75 in the experiment on MCF7 [7]. The Activity result with MCF7 [1] was “Dose-dependent effect”; in the experiment with MCF7 [5] it was “tde”.
As for `Cn1nc(-c2nnc(SCCOc3ccccc3F)o2)cc1-c1ccc(C(F)(F)F)cc1`, the pIC50 in the experiment with MCF7 [3] is 4.72; with A549, 4.32; with MCF7 [1], 4.64; in the experiment on MCF7 [4] it was 4.85; in experiment [2] it was 4.60. Besides, the Activity result in the experiment with MCF7 [1] was “Dose-dependent effect”; in the experiment on MCF7 [5], “tde”.
